Screening data (PubChem BioAssay)
HUVEC prolif 384 = inhibitors of human endothelial cell proliferation; viability, % at 10 µM (by protocol); HUVEC proliferation, CellTiter-Glo luminescence, 72 h; active compounds read low; actives 1.1% (n = 86,000);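 active = viability at or below 30%; inactive = viability above 30%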
PTEN del growth = PTEN-deleted cell growth suppression; HCT116 PTEN-null viability, CellTiter-Glo, 60 h; active compounds read low; viability, % at 10 µM; actives 1.2% (n = 140,000);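 active = viability at or below a set limit, 4 SD under the median of all tested compounds, cut at about 3.7% in these data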;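 note: PTEN knockout HCT116 line with beta catenin targeted HCT116 as companion control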
Lung fibro prol = blocks proliferation of human lung fibroblasts; actives 1.1% (n = 85,000); LL 47 human lung fibroblast viability, ATP luminescence; active compounds read low; viability, % at 10 µM;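 active = viability at or below 50% in the single dose screen; inactive = viability above 50%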;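 note: compound exposure lasted 72 h before the ATP readout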
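Times – overnight cell rest, 72 h compound treatment at 37 °C · Test system – human lung fibroblast line LL 47, low passage · Amount – 1,150 cells in each well · Controls – cell-only wells, no compound · Doses – 0.1% DMSO in all compound wells · Measured by – CellTiter-Glo luminescence · Buffer or medium – IMEM plus 15% FBS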
bCat KO growth = beta-catenin-lacking colon tumor cell growth suppression; HCT116 beta-catenin knockout viability, CellTiter-Glo, 60 h; active compounds read low; viability, % at 10 µM; actives 1.5% (n = 140,000);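 active = viability at or under a set limit, the compound median less 4 SD, cut at about 6% in these data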
H69AR growth 86K = growth inhibitors of human H69AR lung tumor cells; H69AR lung tumor viability, ATP luminescence, 72 h; active compounds read low; viability, % at 10 µM; actives 6% (n = 85,000);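 active = viability at or below 40%; inactive = viability above 40%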;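 note: multidrug resistant small cell line overexpressing MRP-1 efflux transporter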
Large screens that a line does not name were inactive. The sample as a whole holds a higher share of hits than the screen did.

O=C(CN1CCOCC1)Nc1ccccc1Sc1ccc(Cl)cc1	none (no result: HUVEC prolif 384, Lung fibro prol, H69AR growth 86K)
COc1ccc(OCc2cccc(C(=O)Nc3ccc(CN4CCCCC4)cc3)c2)cc1	none (no result: HUVEC prolif 384, Lung fibro prol, H69AR growth 86K)
CCCCCC(=O)N/N=C(\C)c1ccc(N2CCCCC2)cc1	none (no result: HUVEC prolif 384, Lung fibro prol, H69AR growth 86K)
CC1(C)Cc2c(c(N3CCOCC3)nc3snc(NC(=O)c4ccccc4)c23)CO1	H69AR growth 86K 37
CCOc1ccc(C(=O)Nc2ccccc2N2CCCC2)cc1	H69AR growth 86K 36
CCSC1=C(C#N)C(c2ccccc2OC)CC(=O)N1 (stereo unspecified)	none
O=C(O)c1sccc1SCc1ccc(Cl)cc1Cl	none (no result: HUVEC prolif 384, Lung fibro prol, H69AR growth 86K)
Cc1nnc(NC(=O)c2ccc(S(=O)(=O)N(C)Cc3ccccc3)cc2)o1	H69AR growth 86K 24
O=C(c1ccco1)N1CCN(C(c2ccccc2Cl)c2nnnn2Cc2cccs2)CC1 (stereo unspecified)	H69AR growth 86K 33
O=C(CN1CCCCCC1)N/N=C/c1cccc(Cl)c1Cl	none (no result: HUVEC prolif 384, Lung fibro prol, H69AR growth 86K)
Cc1cccc(C)c1NC(=O)CSc1nnc([C@@H]2CCCN2C(=O)OC(C)(C)C)o1	none
COc1ccc(/C=C(\C#N)c2nc3ccc(C)cc3[nH]2)cc1Oc1ccc(C(F)(F)F)cc1[N+](=O)[O-]	PTEN del growth 1.3, bCat KO growth 1.5 (no result: HUVEC prolif 384, Lung fibro prol, H69AR growth 86K)
COCc1c(C(=O)OCc2nc(N)nc(Nc3ccccc3C)n2)oc2ccccc12	none (no result: HUVEC prolif 384, Lung fibro prol, H69AR growth 86K)
Cc1cc([N+](=O)[O-])cnc1Sc1nccn1C	none (no result: HUVEC prolif 384, Lung fibro prol, H69AR growth 86K)
CCNc1ccc(Br)cc(C(=O)/C=C/c2ccc(Cl)cc2)c1=O	none (no result: HUVEC prolif 384, Lung fibro prol, H69AR growth 86K)
O=[N+]([O-])/C=C/c1c(OCc2ccccc2)ccc2ccccc12	HUVEC prolif 384 27, PTEN del growth 2.5, Lung fibro prol 7.6, bCat KO growth 1.9, H69AR growth 86K 2.8
NS(=O)(=O)c1ccc(Nc2nc(-c3ccc4ccccc4c3)cs2)cc1	H69AR growth 86K 32
COc1ccc(C2(CNC(=O)c3cccc([N+](=O)[O-])c3)CCOCC2)cc1	none (no result: HUVEC prolif 384, Lung fibro prol, H69AR growth 86K)
COc1ccc(C(=O)CSc2nnc(CN3CCCCC3)n2-c2ccc(F)cc2)cc1	none (no result: HUVEC prolif 384, Lung fibro prol, H69AR growth 86K)
CSc1cccc(NC(=O)C(C)NS(=O)(=O)c2ccc(F)cc2)c1 (stereo unspecified)	none
Cc1cn2c(nc(=O)c3cccnc32)s1	none (no result: HUVEC prolif 384, Lung fibro prol, H69AR growth 86K)
COc1cccc(OCC(=O)Nc2c(C(=O)Nc3ccc(OC)cc3OC)oc3ccccc23)c1	H69AR growth 86K 21 (no result: PTEN del growth, bCat KO growth)
O=C(Nc1ccc(N2CCOCC2)c(Cl)c1)c1cc(F)c(F)cc1Cl	none
CCOC(=O)c1ccc(N=c2sc(C(=O)OC)cc(=O)n2Cc2ccc3c(c2)OCO3)cc1	H69AR growth 86K 33
Cc1cc(NC(=O)COC(=O)C(Nc2ccc(C(F)(F)F)cc2Cl)C(C)C)no1 (stereo unspecified)	HUVEC prolif 384 13
Cc1cc(N(C)Cc2ccccc2)nc(-c2ccccc2)n1	H69AR growth 86K 24
COc1cccc(-n2nnnc2SCC(=O)Nc2ccc(C(C)=O)cc2)c1	none
COc1ccc(C2=NOC(C(=O)NCc3cccs3)C2)cc1OC (stereo unspecified)	H69AR growth 86K 24.2
N=c1c(C(=O)NCc2ccc(F)cc2)cc2c(=O)n3ccccc3nc2n1Cc1ccco1	none (no result: HUVEC prolif 384, Lung fibro prol, H69AR growth 86K)
CCCn1c(=N)n(CC(O)COc2cccc(C)c2)c2ccccc21 (stereo unspecified)	PTEN del growth 3.2, bCat KO growth 2.6
CC(Oc1cc(Cl)ccc1Cl)C(=O)N/N=C\c1ccnn1C (stereo unspecified)	none (no result: HUVEC prolif 384, Lung fibro prol, H69AR growth 86K)
CC(C)(C)c1ccc(C2(C)NC(=O)N(CC(=O)c3ccc[nH]3)C2=O)cc1 (stereo unspecified)	H69AR growth 86K 27
Cc1ccc(N=Cc2c(O)n(-c3ccc4c(c3)OCO4)c(=O)c3ccccc23)cc1	HUVEC prolif 384 21, H69AR growth 86K 9.1
CCOC(=O)C1=C(NC(=O)c2ccc(Br)o2)Nc2ccccc2N=C1	H69AR growth 86K 31
CSCc1nnc(NC(=O)c2ccc(S(=O)(=O)N(CC(C)C)CC(C)C)cc2)o1	none (no result: HUVEC prolif 384, Lung fibro prol, H69AR growth 86K)
Oc1ccc(N=C/C=C/c2cccc(Br)c2)cc1-c1nc2ccccc2s1	bCat KO growth 5.1 (no result: HUVEC prolif 384, Lung fibro prol, H69AR growth 86K)
COC(=O)CCS(=O)(=O)c1nc(-c2ccccc2)cc(C(F)(F)F)n1	Lung fibro prol 28, H69AR growth 86K 1.4
COc1ccc(S(=O)(=O)N2CCN(CC(=O)Nc3cc(OC)cc(OC)c3)CC2)cc1	H69AR growth 86K 4.9
CCc1ccc(C(=O)/C=C/c2ccc([N+](=O)[O-])o2)cc1	HUVEC prolif 384 21, PTEN del growth 1.5, Lung fibro prol 15, bCat KO growth 1.9, H69AR growth 86K 2.6
COc1ccc(-c2cc(-c3ccccc3)c(C#N)c(S(C)(=O)=O)n2)cc1	HUVEC prolif 384 26, PTEN del growth 0.9, bCat KO growth 1.1, H69AR growth 86K 3.6
COc1ccc(OCCn2nnc(-c3ccc(Cl)cc3)n2)cc1	none (no result: HUVEC prolif 384, Lung fibro prol, H69AR growth 86K)
COCC(C)NC(=O)CCS(=O)(=O)c1nc(-c2ccc(OC)cc2)cc(C(F)(F)F)n1 (stereo unspecified)	none (no result: HUVEC prolif 384, Lung fibro prol, H69AR growth 86K)
COC(=O)c1ccc(Oc2cc(C)nc(SC)n2)cc1	H69AR growth 86K 30
O=C(CCNc1ccc(F)cc1)c1ccco1	H69AR growth 86K 1.1
Cc1ccc2c(c1)N(C(=O)c1ccco1)C(C)(C)c1ssc(=S)c1-2	none
CCOC(=O)c1cnc(-n2nc(C)cc2C)nc1NCCc1ccccc1	PTEN del growth 2.9, Lung fibro prol 45, bCat KO growth 2.2, H69AR growth 86K 1.9
CC(C)(C)N1C(=O)Cc2c1nc(N)c1c(N)nc(N3CCCCC3CO)c(C#N)c21 (stereo unspecified)	H69AR growth 86K 20
O=C(Nc1ccc(N2CCOCC2)c(Cl)c1)c1c(F)c(F)c(F)c(F)c1F	H69AR growth 86K 32
O=C(Cc1ccc(-n2cccc2)cc1)NCc1cccs1	H69AR growth 86K 29
COC(=O)c1ccc(C)c(NS(=O)(=O)c2ccc(OC)cc2)c1	H69AR growth 86K 37
C=CCOc1c(Br)cc(/C=N/O)cc1OCC	none (no result: HUVEC prolif 384, Lung fibro prol, H69AR growth 86K)
Cc1ccc2nc(/C(C#N)=C\c3ccc(Oc4ccc(C(F)(F)F)cc4[N+](=O)[O-])cc3)[nH]c2c1	none (no result: HUVEC prolif 384, Lung fibro prol, H69AR growth 86K)
COc1ccc(Cc2nnc(NC(=O)CSc3ccc(Cl)cc3)s2)cc1OC	none (no result: HUVEC prolif 384, Lung fibro prol, H69AR growth 86K)
N#CC1=C(N)Oc2cc(N)ccc2C1c1cccnc1 (stereo unspecified)	none (no result: HUVEC prolif 384, Lung fibro prol, H69AR growth 86K)
O=[N+]([O-])c1cnccc1Nc1cccc(F)c1	none
CCN(C(=O)CN1CCOCC1)C1(C)C(=O)c2ccccc2C1=O	none (no result: HUVEC prolif 384, Lung fibro prol, H69AR growth 86K)
Cn1c(=O)c2c(SCC(=O)NCC3CCCO3)nc(-c3cccs3)nc2n(C)c1=O (stereo unspecified)	H69AR growth 86K 29 (no result: PTEN del growth, bCat KO growth)
CC1CCCC(C)N1S(=O)(=O)c1ccc(S(=O)(=O)NCc2ccccc2)cc1 (stereo unspecified)	Lung fibro prol 46, H69AR growth 86K 36
CC1(C)Cc2c(C#N)c(N3CCN(C(=O)c4ccccc4)CC3)nc(Cc3ccccc3)c2CO1	H69AR growth 86K 29
COCC(C)NC(=O)C(C)Oc1ccccc1 (stereo unspecified)	none (no result: HUVEC prolif 384, Lung fibro prol, H69AR growth 86K)
Cn1nc(-c2ccc(Cl)cc2)nc2c(=O)n(C)c(=O)nc1-2	HUVEC prolif 384 3.6, Lung fibro prol 32, H69AR growth 86K 0.7
C=CCOC(=O)C1=C(C)NC(SCC(=O)OCC)=C(C#N)C1c1ccc(O)c(OC)c1 (stereo unspecified)	none
N=c1c(C(=O)NCc2ccccc2)cc2c(=O)n3ccccc3nc2n1Cc1ccco1	H69AR growth 86K 39
